One series concerns the target hAChE (Homo sapiens, UniProt P22303). As to the kind of experiment: In vitro AChE inhibition assay. To be noted: for IC50: in vitro AChE inhibition IC50 ± SD, Ellman method, n = 3. The format is biochemical.
The target in a further series is hBuChE (Homo sapiens, UniProt P06276). As to the kind of experiment: In vitro BuChE inhibition assay. The series is classed as biochemical. To be noted: for IC50: BuChE IC50 ± SD, modified Ellman method. For orientation: In Ellman's method for cholinesterases, released thiocholine reacts with DTNB.
A further series deals with BACE-1 (Homo sapiens, UniProt P56817). As to the kind of experiment: β-Secretase inhibition assay. The series is classed as biochemical. To be noted: BACE-1 IC50 ± SD.
The next series deals with T1, hMAO-B (Homo sapiens, UniProt P27338).
T1 sequence (P27338 1-520): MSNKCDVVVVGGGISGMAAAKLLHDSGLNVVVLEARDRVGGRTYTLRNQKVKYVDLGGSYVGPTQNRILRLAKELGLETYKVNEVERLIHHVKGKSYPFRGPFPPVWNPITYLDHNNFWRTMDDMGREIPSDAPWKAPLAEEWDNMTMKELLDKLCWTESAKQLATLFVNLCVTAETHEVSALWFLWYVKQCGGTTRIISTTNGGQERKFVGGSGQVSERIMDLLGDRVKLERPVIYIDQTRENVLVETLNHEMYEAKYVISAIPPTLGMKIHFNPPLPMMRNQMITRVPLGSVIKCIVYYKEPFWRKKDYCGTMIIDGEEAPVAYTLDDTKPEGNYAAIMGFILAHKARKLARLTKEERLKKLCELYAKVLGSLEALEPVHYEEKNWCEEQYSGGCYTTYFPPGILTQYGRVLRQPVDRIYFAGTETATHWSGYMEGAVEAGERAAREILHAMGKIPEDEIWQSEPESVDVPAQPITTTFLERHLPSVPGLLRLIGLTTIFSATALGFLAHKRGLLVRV
As to the kind of experiment: biochemical. The series is classed as biochemical.

A further series deals with Aβ1–42 (Homo sapiens, UniProt P05067). As to the kind of experiment: Self-induced Aβ1–42 aggregation inhibition. The series is classed as biochemical. Conditions: for IC50: Aβ1–42 aggregation inhibition IC50, self-induced aggregation; for inhibition at 10 µM: read-out: Aβ1–42 (% inhibition at 10 μM).
Series [1] is described as follows: Total antioxidant capacity. Conditions: Trolox TAC value = 1.00.
Series [2] in a line: In vitro neurotoxicity MTT assay. The series is classed as cell-based. Conditions: human, SH-SY5Y neuroblastoma cells.
Series [3] in a line: Metal chelation assay, UV–vis spectroscopy. The series is classed as physicochemical. To be noted: compound 30 μM, FeSO4 30 μM, ethanol. The procedure, abridged: (§1)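 Test compound and metal salt (CuSO4, ZnSO4 or FeSO4) mixed in ethanol, both at 30 μM final, and incubated 30 min at room temperature. UV-vis spectra were recorded from 200 to 600 nm for the compound alone, the metal alone and the mixture. Spectra of metal alone and compound alone were subtracted from the mixture spectrum to give the difference spectrum attributed to complex formation.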

A short description of series [4]: Metal chelation assay, UV–vis spectroscopy. The format is physicochemical. To be noted: compound 30 μM, CuSO4 30 μM, ethanol. An outline of the steps: as §1
Series [5] is described as follows: Metal chelation assay, UV–vis spectroscopy. The format is physicochemical. Conditions: compound 30 μM, ZnSO4 30 μM, ethanol. An outline of the steps: as §1
Series [6] is described as follows: In vitro hepatotoxicity MTT assay. To be noted: human. In general terms: Tetrazolium assays rely on reduction of a dye to a coloured formazan, in cell work by metabolically active cells.
A further series concerns HepG2 cell line. In words: In vitro hepatotoxicity MTT assay. To be noted: ratio of hepatotoxicity IC50 to AChE IC50.

“And” between values parts separate entries of the source, which are not always exact repeats. Identical values can stand only once.

Sequence of BACE-1 (P56817 46-501): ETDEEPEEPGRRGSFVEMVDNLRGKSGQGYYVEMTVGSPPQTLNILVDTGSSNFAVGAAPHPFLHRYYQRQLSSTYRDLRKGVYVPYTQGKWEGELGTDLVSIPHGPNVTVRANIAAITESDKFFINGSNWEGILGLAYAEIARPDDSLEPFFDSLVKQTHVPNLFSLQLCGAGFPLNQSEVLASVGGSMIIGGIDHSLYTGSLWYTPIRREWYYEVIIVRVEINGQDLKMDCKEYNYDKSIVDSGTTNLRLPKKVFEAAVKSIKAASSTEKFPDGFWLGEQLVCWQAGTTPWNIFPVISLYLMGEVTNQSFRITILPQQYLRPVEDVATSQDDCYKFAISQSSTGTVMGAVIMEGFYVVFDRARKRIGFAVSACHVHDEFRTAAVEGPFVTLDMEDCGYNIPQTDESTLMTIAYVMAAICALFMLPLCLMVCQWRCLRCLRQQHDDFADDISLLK
Sequence of hBuChE (P06276 29-602): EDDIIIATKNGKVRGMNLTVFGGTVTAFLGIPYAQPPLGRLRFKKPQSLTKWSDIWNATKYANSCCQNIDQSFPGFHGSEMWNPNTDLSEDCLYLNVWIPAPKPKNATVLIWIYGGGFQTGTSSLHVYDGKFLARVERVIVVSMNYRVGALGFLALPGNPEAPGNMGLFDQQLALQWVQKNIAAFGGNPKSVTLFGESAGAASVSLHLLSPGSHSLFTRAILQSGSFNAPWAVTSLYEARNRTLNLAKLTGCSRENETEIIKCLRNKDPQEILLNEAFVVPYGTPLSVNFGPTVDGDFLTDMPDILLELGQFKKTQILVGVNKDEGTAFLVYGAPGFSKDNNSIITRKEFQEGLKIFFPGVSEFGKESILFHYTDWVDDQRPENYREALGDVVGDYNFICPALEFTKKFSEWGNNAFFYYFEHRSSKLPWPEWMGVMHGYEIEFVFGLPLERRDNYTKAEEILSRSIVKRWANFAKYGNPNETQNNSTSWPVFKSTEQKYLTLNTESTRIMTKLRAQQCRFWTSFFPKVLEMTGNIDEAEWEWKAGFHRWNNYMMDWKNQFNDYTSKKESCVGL
Sequence of Aβ1–42 (P05067 672-713): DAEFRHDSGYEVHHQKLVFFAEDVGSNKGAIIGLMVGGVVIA
Sequence of hAChE (P22303 32-614): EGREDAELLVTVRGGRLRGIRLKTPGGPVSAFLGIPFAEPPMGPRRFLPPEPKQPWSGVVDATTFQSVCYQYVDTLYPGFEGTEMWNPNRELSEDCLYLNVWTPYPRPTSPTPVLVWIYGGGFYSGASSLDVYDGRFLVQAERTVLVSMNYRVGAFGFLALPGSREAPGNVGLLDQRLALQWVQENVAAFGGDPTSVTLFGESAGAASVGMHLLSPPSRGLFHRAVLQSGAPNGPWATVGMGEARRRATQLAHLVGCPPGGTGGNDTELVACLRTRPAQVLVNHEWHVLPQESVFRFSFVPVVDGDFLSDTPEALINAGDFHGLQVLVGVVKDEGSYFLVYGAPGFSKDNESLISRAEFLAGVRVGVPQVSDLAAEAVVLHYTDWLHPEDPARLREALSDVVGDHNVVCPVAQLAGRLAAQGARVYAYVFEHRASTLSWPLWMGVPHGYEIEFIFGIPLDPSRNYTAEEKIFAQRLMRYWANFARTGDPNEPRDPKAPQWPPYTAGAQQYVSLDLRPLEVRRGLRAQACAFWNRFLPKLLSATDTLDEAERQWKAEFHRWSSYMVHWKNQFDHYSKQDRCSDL

As to `Nc1c2c(nc3c1C(c1cccc([N+](=O)[O-])c1)c1ccc(OS(=O)(=O)c4ccc(F)cc4)cc1O3)CCCC2` (stereo not shown) [4c, 11-Amino-12-(3-nitrophenyl)-7,9,10,12-tetrahydro-8H-chromeno[2,3-b]quinolin-3-yl-4-fluorobenzenesulfonate], at hAChE, the “AChE SI (selectivity index) = IC50 of BuChE/IC50 of AChE” value (from here on “AChE SI (selectivity index) = IC50”) is on record as 1.11. Besides, the IC50 (in general, the concentration at which inhibition is half-maximal) was 0.62 ± 0.03 µM on hAChE; 0.69 ± 0.041 µM against hBuChE; 2.68 ± 0.123 µM at BACE-1; 8.04 ± 0.27 µM against hMAO-B; 4.28 ± 0.17 µM at Aβ1–42; 27.9 ± 1.24 µM in series [2]. Also, on hBuChE, the “BuChE SI (selectivity index) = IC50 of AChE/IC50 of BuChE” value (“BuChE SI (selectivity index) = IC50” below) is recorded as 0.90. For the same compound, at Aβ1–42, the inhibition – broadly, the drop in the measured response relative to a control, in per cent – at 10 µM was 47%. Moreover, in [1], the “total antioxidant capacity (Trolox equivalent)” value (“total antioxidant capacity” below) is reported as 0.80 ± 0.032 μmol of Trolox equivalent/μmol tested compound. Also, the “UV–vis spectral change on addition of FeSO4 (metal chelation)” value in series [3] is given as “extraordinary hyperchromic shifts”. The “UV–vis spectral change on addition of CuSO4 (metal chelation)” value in series [4] is listed as “extraordinary hyperchromic shifts”. Also, in [5], the “UV–vis spectral change on addition of ZnSO4 (metal chelation)” value is “extraordinary hyperchromic shifts”. In series [6], the IC50 at 24 h is 78.3 ± 3.6 µM. Besides, the “safety index ratio (SI)” value with HepG2 cell line amounted to 125.26.
`Cc1ccc(S(=O)(=O)Oc2ccc3c(c2)Oc2nc4c(c(N)c2C3c2ccc(Cl)c(Cl)c2)CCCC4)cc1` (stereo not shown) [4n, 11-Amino-12-(3,4-dichlorophenyl)-7,9,10,12-tetrahydro-8H-chromeno[2,3-b]quinolin-3-yl-4-methylbenzenesulfonate]: on hAChE, the “AChE SI (selectivity index) = IC50” value is reported as 0.38 and it took 0.47 ± 0.02 µM to reach half-maximal inhibition (IC50). On hBuChE, the “BuChE SI (selectivity index) = IC50” value is listed as 2.59, the “fold more active than rivastigmine (BuChE inhibition)” value is about 4 fold and the IC50 was 0.18 ± 0.011 µM. This compound also yielded a concentration for half-maximal inhibition (IC50) against BACE-1 of 0.25 ± 0.011 µM. In addition, at hMAO-B, the IC50 was 3.73 ± 0.13 µM and the “times better than iproniazid (MAO-B inhibition)” value was about 2 times. At Aβ1–42, the half-inhibitory concentration (IC50) was 17.4 ± 0.68 µM and the inhibition at 10 µM is 40%. In addition, the “total antioxidant capacity” value in series [1] is reported as 0.66 ± 0.026 μmol of Trolox equivalent/μmol tested compound. In series [2], this compound returned an IC50 of 91.7 ± 4.06 µM. Moreover, the “UV–vis spectral change on addition of FeSO4 (metal chelation)” value in [3] is “remarkable hyperchromic effect”. For the same compound, the “UV–vis spectral change on addition of CuSO4 (metal chelation)” value in [4] is on record as “remarkable hyperchromic effect”. Besides, the “UV–vis spectral change on addition of ZnSO4 (metal chelation)” value in series [5] is given as “remarkable hyperchromic effect”. The IC50 at 24 h in series [6] was 67.4 ± 3.3 µM. Further, the “safety index ratio (SI)” value in the series on HepG2 cell line amounted to 141.53.
Consider `Nc1c2c(nc3c1C(c1cccc([N+](=O)[O-])c1)c1ccc(OCC(=O)c4ccc(Cl)cc4)cc1O3)CCCC2` (stereo not shown) [5c, 2-[11-Amino-12-(3-nitrophenyl)-7,9,10,12-tetrahydro-8H-chromeno[2,3-b]quinolin-3-yl]oxy-1-(4-chlorophenyl)ethan-1-one], for which the “AChE SI (selectivity index) = IC50” value at hAChE was 0.19. Also, the IC50 against hAChE is 0.44 ± 0.02 µM; at hBuChE, 0.082 µM and 0.08 µM; at BACE-1 it was 0.38 ± 0.017 µM; against hMAO-B, 5.15 ± 0.17 µM; on Aβ1–42, 2.85 ± 0.11 µM; in series [2] it was 36.3 ± 1.43 µM. Moreover, the “BuChE SI (selectivity index) = IC50” value on hBuChE was 5.37. In addition, the “fold more active than rivastigmine (BuChE inhibition)” value on hBuChE was 10 fold. The inhibition at 10 µM at Aβ1–42 came out at 59%. Moreover, in series [1], the “total antioxidant capacity” value is 0.88 ± 0.034 μmol of Trolox equivalent/μmol tested compound. Further, in [3], the “UV–vis spectral change on addition of FeSO4 (metal chelation)” value is listed as “noteworthy hyperchromic effect”. In series [4], the “UV–vis spectral change on addition of CuSO4 (metal chelation)” value is listed as “noteworthy hyperchromic effect”. For the same compound, in [5], the “UV–vis spectral change on addition of ZnSO4 (metal chelation)” value is reported as “slight hyperchromic effect”. The compound also showed a 50% inhibitory concentration (IC50) at 24 h in series [6] of 188 ± 6.9 µM. In addition, the “safety index ratio (SI)” value with HepG2 cell line stood at 427.73.
On to `Nc1c2c(nc3c1C(c1ccc(Cl)c(Cl)c1)c1ccc(OCC(=O)c4ccccc4)cc1O3)CCCC2` (stereo not shown) [5i, 2-[11-Amino-12-(3,4-dichlorophenyl)-7,9,10,12-tetrahydro-8H-chromeno[2,3-b]quinolin-3-yl]oxy-1-phenylethan-1-one], for which, at hAChE, the “AChE SI (selectivity index) = IC50” value is reported as 0.47 and the 50% inhibitory concentration (IC50) was 0.56 ± 0.03 µM. Besides, at hBuChE, the “BuChE SI (selectivity index) = IC50” value is reported as 2.12, the “fold more active than rivastigmine (BuChE inhibition)” value is given as about 4 fold and inhibition was half-maximal at 0.26 ± 0.016 µM (IC50). At BACE-1, this compound displayed an IC50 of 2.12 ± 0.098 µM. On hMAO-B, half-maximal inhibition (IC50) required 1.62 ± 0.05 µM and the “times better than iproniazid (MAO-B inhibition)” value is about 4 times. At Aβ1–42, the 50% inhibitory concentration (IC50) amounted to 1.41 ± 0.05 µM and the inhibition at 10 µM was 68%. Further, in series [2], the IC50 came out at 17.2 ± 0.76 µM. Also, the “UV–vis spectral change on addition of FeSO4 (metal chelation)” value in series [3] is listed as “hyperchromic effect”. In addition, the “UV–vis spectral change on addition of CuSO4 (metal chelation)” value in series [4] was “without remarkable shifts”. For the same compound, the “UV–vis spectral change on addition of ZnSO4 (metal chelation)” value in [5] is on record as “without remarkable shifts”. Besides, in [6], the half-maximal inhibitory concentration (IC50) at 24 h was 113 ± 5.1 µM. Besides, the “safety index ratio (SI)” value with HepG2 cell line was determined as 200.53.
